# Results as given in ChEMBL document CHEMBL5303300, “EUbOPEN Chemogenomics Library - Multiplex” (2023).
# “And” between values parts separate entries of the source, which are not always exact repeats. Identical values can stand only once.
# Tested on: HEK-293T
# Test: Multiplex assay against HEK293T
# Assay type: toxicity, cell-based
# Settings: human, number of replicates 2
# Outline: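 Values for tubulin, mitochondrial-mass and membrane-permeability phenotypes are per cents of cells with healthy nuclei. These cells were identified by CellPathfinder machine-learning gating of live cells that had been stained at seeding with Hoechst33342, BioTracker Green Microtubule Cytoskeleton Dye, MitoTracker Red and Annexin V Alexa Fluor 680 and imaged on a CQ1 microscope at 37°C and 5% CO2 after compound addition. The gating first set Hoechst high-intensity objects apart from normal cells, then split normal cells into healthy, pyknosed or fragmented nuclei, and pyknosed cells into mitotic or apoptotic.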
# [1] = 12 h, 1 µM, compound concentration 1 uM
# [2] = 12 h, 10 µM, compound concentration 10 uM
# [3] = 24 h, 1 µM, compound concentration 1 uM
# [4] = 24 h, 10 µM, compound concentration 10 uM
# [5] = 48 h, 1 µM, compound concentration 1 uM
# [6] = 48 h, 10 µM, compound concentration 10 uM
smiles,measurement,setting,value
COc1cc(OC)cc(C(=O)NNC(=O)Nc2cccc3ccccc23)c1,Population Apoptotic (%),[1],42% and 53%
same,Population Fragmented Nuclei (%),[1],2% and 1%
same,Population Healthy Nuclei (%),[1],86% and 85%
same,Population Hoechst High Intensity Objects (%),[1],4%
same,Population Membrane Permeable-Phenotype (%),[1],1% and 2%
same,Population Mitochondria Different-Phenotype (%),[1],14% and 16%
same,Population Mitotic Cells (%),[1],57% and 46%
same,Population Normal (%),[1],95%
same,Population Pyknosed Nuclei (%),[1],10% and 13%
same,Population Tubulin-Different-Phenotype (%),[1],43% and 47%
same,Total Cell Count,[1],709 and 572
same,Population Apoptotic (%),[2],42% and 34%
same,Population Fragmented Nuclei (%),[2],3%
same,Population Healthy Nuclei (%),[2],84% and 83%
same,Population Hoechst High Intensity Objects (%),[2],6% and 4%
same,Population Membrane Permeable-Phenotype (%),[2],5% and 4%
same,Population Mitochondria Different-Phenotype (%),[2],15% and 12%
same,Population Mitotic Cells (%),[2],57% and 65%
same,Population Normal (%),[2],93% and 95%
same,Population Pyknosed Nuclei (%),[2],12% and 13%
same,Population Tubulin-Different-Phenotype (%),[2],60% and 46%
same,Total Cell Count,[2],571 and 696
same,Population Apoptotic (%),[3],25% and 34%
same,Population Fragmented Nuclei (%),[3],3%
same,Population Healthy Nuclei (%),[3],90% and 89%
same,Population Hoechst High Intensity Objects (%),[3],8% and 6%
same,Population Membrane Permeable-Phenotype (%),[3],2%
same,Population Mitochondria Different-Phenotype (%),[3],4%
same,Population Mitotic Cells (%),[3],74% and 65%
same,Population Normal (%),[3],91% and 93%
same,Population Pyknosed Nuclei (%),[3],5% and 6%
same,Population Tubulin-Different-Phenotype (%),[3],28% and 29%
same,Total Cell Count,[3],1130 and 899
same,Population Apoptotic (%),[4],36% and 29%
same,Population Fragmented Nuclei (%),[4],4% and 6%
same,Population Healthy Nuclei (%),[4],84% and 86%
same,Population Hoechst High Intensity Objects (%),[4],6% and 4%
same,Population Membrane Permeable-Phenotype (%),[4],4% and 3%
same,Population Mitochondria Different-Phenotype (%),[4],9% and 4%
same,Population Mitotic Cells (%),[4],63% and 70%
same,Population Normal (%),[4],93% and 95%
same,Population Pyknosed Nuclei (%),[4],11% and 6%
same,Population Tubulin-Different-Phenotype (%),[4],50% and 27%
same,Total Cell Count,[4],700 and 1003
same,Population Apoptotic (%),[5],8% and 15%
same,Population Fragmented Nuclei (%),[5],12% and 9%
same,Population Healthy Nuclei (%),[5],84% and 87%
same,Population Hoechst High Intensity Objects (%),[5],9%
same,Population Membrane Permeable-Phenotype (%),[5],4%
same,Population Mitochondria Different-Phenotype (%),[5],0%
same,Population Mitotic Cells (%),[5],91% and 84%
same,Population Normal (%),[5],91% and 90%
same,Population Pyknosed Nuclei (%),[5],3% and 2%
same,Population Tubulin-Different-Phenotype (%),[5],11% and 16%
same,Total Cell Count,[5],2889 and 1933
same,Population Apoptotic (%),[6],8% and 17%
same,Population Fragmented Nuclei (%),[6],10% and 12%
same,Population Healthy Nuclei (%),[6],82% and 84%
same,Population Hoechst High Intensity Objects (%),[6],6% and 8%
same,Population Membrane Permeable-Phenotype (%),[6],4% and 5%
same,Population Mitochondria Different-Phenotype (%),[6],3% and 0%
same,Population Mitotic Cells (%),[6],91% and 82%
same,Population Normal (%),[6],93% and 91%
same,Population Pyknosed Nuclei (%),[6],6% and 3%
same,Population Tubulin-Different-Phenotype (%),[6],30% and 17%
same,Total Cell Count,[6],1120 and 2017
CS(=O)(=O)c1ccc(C(=O)Nc2cccc(COc3ccc(Br)cc3CN3CCC[C@H](O)C3)c2)c(Cl)c1.O=CO,Population Healthy Nuclei (%),[1],82%
same,Population Mitotic Cells (%),[1],45% and 44%
same,Total Cell Count,[1],629 and 598
same,Population Healthy Nuclei (%),[2],85% and 88%
same,Population Mitotic Cells (%),[2],38% and 41%
same,Total Cell Count,[2],549 and 638
same,Population Healthy Nuclei (%),[3],83% and 85%
same,Population Mitotic Cells (%),[3],60% and 48%
same,Total Cell Count,[3],967 and 829
same,Population Healthy Nuclei (%),[4],83% and 85%
same,Population Mitotic Cells (%),[4],49% and 30%
same,Total Cell Count,[4],569 and 612
same,Population Healthy Nuclei (%),[5],82% and 86%
same,Population Mitotic Cells (%),[5],82% and 78%
same,Total Cell Count,[5],2080 and 1482
same,Population Healthy Nuclei (%),[6],86% and 84%
same,Population Mitotic Cells (%),[6],62% and 45%
same,Total Cell Count,[6],820 and 907
NCC1CCC(CNc2nc(NCc3ccccc3OC(F)(F)F)ncc2[N+](=O)[O-])CC1 (stereo not given),Population Apoptotic (%),[1],50% and 53%
same,Population Fragmented Nuclei (%),[1],3% and 4%
same,Population Healthy Nuclei (%),[1],86% and 81%
same,Population Hoechst High Intensity Objects (%),[1],9% and 10%
same,Population Membrane Permeable-Phenotype (%),[1],5% and 1%
same,Population Mitochondria Different-Phenotype (%),[1],23% and 25%
same,Population Mitotic Cells (%),[1],50% and 46%
same,Population Normal (%),[1],90% and 89%
same,Population Pyknosed Nuclei (%),[1],9% and 14%
same,Population Tubulin-Different-Phenotype (%),[1],86% and 81%
same,Total Cell Count,[1],881 and 733
same,Population Apoptotic (%),[2],73% and 77%
same,Population Fragmented Nuclei (%),[2],6% and 2%
same,Population Healthy Nuclei (%),[2],79% and 81%
same,Population Hoechst High Intensity Objects (%),[2],8% and 9%
same,Population Membrane Permeable-Phenotype (%),[2],1%
same,Population Mitochondria Different-Phenotype (%),[2],82%
same,Population Mitotic Cells (%),[2],26% and 22%
same,Population Normal (%),[2],91% and 90%
same,Population Pyknosed Nuclei (%),[2],13% and 16%
same,Population Tubulin-Different-Phenotype (%),[2],93% and 91%
same,Total Cell Count,[2],345 and 365
same,Population Apoptotic (%),[3],40% and 60%
same,Population Fragmented Nuclei (%),[3],6% and 5%
same,Population Healthy Nuclei (%),[3],85%
same,Population Hoechst High Intensity Objects (%),[3],8% and 9%
same,Population Membrane Permeable-Phenotype (%),[3],4% and 2%
same,Population Mitochondria Different-Phenotype (%),[3],9% and 10%
same,Population Mitotic Cells (%),[3],59% and 40%
same,Population Normal (%),[3],91% and 90%
same,Population Pyknosed Nuclei (%),[3],7% and 9%
same,Population Tubulin-Different-Phenotype (%),[3],70% and 65%
same,Total Cell Count,[3],1307 and 1039
same,Population Apoptotic (%),[4],67% and 68%
same,Population Fragmented Nuclei (%),[4],4% and 2%
same,Population Healthy Nuclei (%),[4],79% and 81%
same,Population Hoechst High Intensity Objects (%),[4],9% and 7%
same,Population Membrane Permeable-Phenotype (%),[4],0% and 2%
same,Population Mitochondria Different-Phenotype (%),[4],81% and 78%
same,Population Mitotic Cells (%),[4],32% and 31%
same,Population Normal (%),[4],90% and 92%
same,Population Pyknosed Nuclei (%),[4],15%
same,Population Tubulin-Different-Phenotype (%),[4],94% and 95%
same,Total Cell Count,[4],375 and 418
same,Population Apoptotic (%),[5],12% and 31%
same,Population Fragmented Nuclei (%),[5],17% and 10%
same,Population Healthy Nuclei (%),[5],80% and 86%
same,Population Hoechst High Intensity Objects (%),[5],11% and 12%
same,Population Membrane Permeable-Phenotype (%),[5],5% and 3%
same,Population Mitochondria Different-Phenotype (%),[5],0% and 1%
same,Population Mitotic Cells (%),[5],87% and 68%
same,Population Normal (%),[5],88% and 87%
same,Population Pyknosed Nuclei (%),[5],2% and 3%
same,Population Tubulin-Different-Phenotype (%),[5],42% and 39%
same,Total Cell Count,[5],2914 and 2116
same,Population Apoptotic (%),[6],67% and 62%
same,Population Fragmented Nuclei (%),[6],6% and 5%
same,Population Healthy Nuclei (%),[6],80%
same,Population Hoechst High Intensity Objects (%),[6],7% and 9%
same,Population Membrane Permeable-Phenotype (%),[6],4% and 3%
same,Population Mitochondria Different-Phenotype (%),[6],70% and 57%
same,Population Mitotic Cells (%),[6],32% and 37%
same,Population Normal (%),[6],92% and 90%
same,Population Pyknosed Nuclei (%),[6],13%
same,Population Tubulin-Different-Phenotype (%),[6],93% and 94%
same,Total Cell Count,[6],433 and 530
